We go through 20 sequences from the EternaBench riboswitch data.

One may read the apparent Kd as the concentration giving half-maximal binding under the conditions of the assay.

The subject of this data set is MS2 coat protein. Briefly: apparent Kd, MS2 coat protein; higher = weaker binding; RNA-MaP array; FMN 200 µM where present. The gist of the method: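 Stalled E. coli RNA polymerase produced the designs on Illumina sequencing-chip clusters. SNAP-549-labelled MS2 coat protein was added from 0.7 or 1.5 nM, doubling to 3 µM, without and then with constant ligand, in 100 mM Tris-HCl pH 7.5, 80 mM KCl, 4 mM MgCl2, BSA, DTT, yeast tRNA and Tween-20. The apparent Kd is the median of filtered per-cluster fits of green signal normalised to red-channel RNA signal and control-cluster median Fmax.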

Where [1] appears, read: designed as: OFF switch for flavin mononucleotide, no ligand.
The mark [2] stands for this setting: ligand present: flavin mononucleotide, designed as: OFF switch for flavin mononucleotide.
[3] abbreviates: designed as: ON switch for flavin mononucleotide, no ligand.
The mark [4] stands for this setting: ligand present: flavin mononucleotide, designed as: ON switch for flavin mononucleotide.

In the case of “UUACUUUUACAGAAGGUUUAAUAAUAUAUAAAAGAAGGAUAUGUAACAUGAGGAUCACCCAUGUUUCACCCAUAUGAGGAUCAU”, the “apparent Kd” value reads like this: under setting [1], 7.18 nM; under setting [2], 6.98 nM.

For “GGGUACAUCGGAGGAUAUCAUGUAAAUACAUGAGGAUCACCCAUGUCGAUGGAGACAUCGGAGGUUGAGAAGGCCGAUGUACCG”, the “apparent Kd” value reads like this: under setting [3], 961 nM; under setting [4], 18.5 nM.

With “GUAUCGUGAGGAUAUCAUGAUUGACUUAGUUUAUGUCAGCGUGAGAAGGCACAUGAGGAUCACCCAUGUGAUUA”, the “apparent Kd” value under setting [1] was found to be 24.7 nM and the “apparent Kd” value under setting [2] came to 54.9 nM.

Take “AAGAAUAGAAAGAUUAAUAUGAAUACAUGAGGAUCACCCAUGUAGGAUAUCGACGUCAAUGACGUCGAGAAGGACAAAAUAAAU”: the “apparent Kd” value reads like this: under setting [1], 9.44 nM; under setting [2], 9.55 nM.

Regarding “GCUCACCGUCAGAAGGUACUUAAAAGUUGUGAGUAAGGAUAUGACAUGAGGAUCACCCAUGUAAACGUGGACUUUCACAUACAU”, the “apparent Kd” value was 13.5 nM under setting [1] and 59.1 nM under setting [2].

Consider “UCCGUGGCAUCUCGCGCAUGUCUACAUGAGGAUCACCCAUGUCAGGAUAUACGGAUUGUCGUUCUGUAGAAGGGACAAGGGCUG”, for which the “apparent Kd” value runs as follows: under setting [1], 131 nM; under setting [2], 108 nM.

“AAAAAGCGAGGAUAUGCAUAAGGACCCGGGAGGGAAAUCAAACAUGAGGAUCACCCAUGUAGAAGGCGCAAAAA”: the “apparent Kd” value under setting [1] came to 16.1 nM and the “apparent Kd” value under setting [2] stood at 23.3 nM.

On to “ACAAAUUAGUGAGGAUAUGCAUAAUUUAUAACUGCAGAAGGCACAAACCUCAAGACAUGAGGAUCACCCAUGUGGAAUAUAGAU”, for which the “apparent Kd” value under setting [1] turned out to be 73 nM and the “apparent Kd” value under setting [2] came out at 182 nM.

For the sequence “AGGUAACAUGAGGAUCACCCAUGUACCAAUAAUGCAGGAUAUCGACACGAAAAUACGUGUCGAGAAGGGCAUGAAA”, the “apparent Kd” value reads like this: under setting [3], 14.1 nM; under setting [4], 16.4 nM.

“AGAUAGCGAAUAGUAAUAAAAGUACAGGAUAUGUUACAUGAGGAUCACCCAUGUAUUGGGUAAGAACAGAAGGGUACGCUAGAG”: the “apparent Kd” value by setting is: under setting [1], 144 nM; under setting [2], 123 nM.

Regarding “UAUAUAUAGUAAGGAUAUGUAUAUAUGUUAUAAACAGAAGGUACUGACAUGAGGAUCACCCAUGUUUUAGUGUGGGCAUGUAGA”, the “apparent Kd” value by setting is: under setting [1], 66.2 nM; under setting [2], 96 nM.

Regarding “GAUUGACGACAAUUACAUGAGGAUCACCCAUGUUGUAGGAUGCAGGAUAUGUGGUAUAUUAUUUAACAGAAGGGCAAUAAUUUU”, the “apparent Kd” value under setting [3] stood at 25.8 nM and the “apparent Kd” value under setting [4] came out at 29.3 nM.

As to “AAGAAGAACGCAGGAUAUCUCACCCAUGUAAGAAGAGAAGGGCGACAUGAGGAUCACCCAUGUCAACAUGAGGAUCACCCAUGU”, the “apparent Kd” value is, setting by setting: under setting [1], 59.6 nM; under setting [2], 88.9 nM.

With “CUGGGCGGAGGAUAUACAGGUUGGGCAUAAGUUCGGCUGGGACAUGAGGAUCACCCAUGUAGAAGGUUGUUUAG”, the “apparent Kd” value under setting [1] is 25.3 nM and the “apparent Kd” value under setting [2] was 23.1 nM.

For “UCGGCCGCCGUGAGGAUAUGCCCGCGCGCCCGCGGGCAGAAGGCACAUGAGGAUCACCCAUGUCCCGCGGCACU”, the “apparent Kd” value runs as follows: under setting [1], 15.4 nM; under setting [2], 27.4 nM.

Take “GUCAUCAUAUGAGGAUAUGACACCGAAACGGUGUCAGAAGGCAUGUCGAUAGACAUGAGGAUCACCCAUGUUUACAUGAUGACA”: the “apparent Kd” value by setting is: under setting [3], 84.3 nM; under setting [4], 19.7 nM.

For the sequence “GGAGCACACAUUAACAUGAGGAUCACCCAUGUCAAAAGACAUGAGGAUAUGGAUCCGAAAAGGACCCAGAAGGCAUGGUGCUCC”, the “apparent Kd” value came to 427 nM under setting [3] and 21.8 nM under setting [4].

Take “GGUGCCAUGUAGAAGGCAGAUCUGAUUCAGAUCUGAGGAUAUACAUGAGGAUCACCCAUGUAAAUGCACCGCACGAGAGUGCAA”: the “apparent Kd” value runs as follows: under setting [1], 33.1 nM; under setting [2], 149 nM.

“GGACAGGACAGAGGAUAUACGUGCUAGAGAUACUAGCAAAAUUUCCUCACAUGAGGAUCACCCAUGUAGAAGGCUGUCCUAUCG”: the “apparent Kd” value came to 7.39 nM under setting [1] and 123 nM under setting [2].

For the sequence “AUAUGGGCCCAGAAGGUGCCAGCGAGAGCUGCACAUGAGGAUCACCCAUGUUGUCGGUGACGACGCAAGGAUAUGGGCCCAUAU”, the “apparent Kd” value under setting [3] turned out to be 22.1 nM and the “apparent Kd” value under setting [4] was determined as 6.26 nM.
